The results in this text go back to ChEMBL document CHEMBL4428071 (J Med Chem, 2016).

In brackets after ≈: the same amount, converted by molar mass. Activity calls are given as the source filed them. The rule behind the calls is not given here.

Data set [1] concerns BaF3. Put plainly: Induction of apoptosis in mouse BA/F3 cells harboring TEL-fused cKIT T670I mutant allografted in nu/nu mouse at 25 to 100 mg/kg, ip administered daily for 10 days by TUNEL staining based microscopic analysis. Type of data set: functional, organism-based. Put shortly: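 Tumour sections from the daily-IP, 10-day BaF3-TEL-cKIT-T670I xenograft study were deparaffinised and digested with proteinase K for 15 min at RT. Peroxidase blocked in 3% H2O2/methanol. TdT reaction 1 h at 37 °C, converter-POD 30 min at 37 °C, DAB ~8 min, haematoxylin counterstain.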

Data set [2] is described as follows: Tmax in Sprague-Dawley rat at 1 mg/kg, iv measured up to 8 hrs post dosing. The conditions noted are these: in vivo. Type of data set: ADME, organism-based. Put shortly: (§1)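 Male Sprague-Dawley rats, 8 weeks old, fasted overnight, dosed at 1 mg/kg iv from a 1 mg/mL stock in 5% DMSO/40% PEG400/55% saline. About 0.2 mL jugular blood taken into heparin at 1 min to 8 h. Plasma held at -80 °C until analysis. n = 3, mean reported.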

Data set [3] concerns the target Mast/stem cell growth factor receptor Kit (Homo sapiens, UniProt P10721, T670I). Put plainly: Inhibition of cKIT T670I mutant in human GIST-5R cells assessed as downregulation of S6 phosphorylation at S235/236 after 1 hr by Western blot analysis. The format is cell-based. An outline of the steps: (§2)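 GIST-T1 or GIST-5R cells in DMEM with 10% FBS were treated with serially diluted compound for 1 h. Cells were then lysed and analysed by western blotting.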

Data set [4] has as its target T1, Mast/stem cell growth factor receptor Kit (Homo sapiens, UniProt P10721). Put plainly: Inhibition of partial length human cKIT expressed in bacterial expression system assessed as activity remaining at 1 uM by kinome scan assay.
The subject of data set [5] is BaF3. Put plainly: Antitumor activity against TEL-fused cKIT T670I mutant expressing mouse BA/F3 cells allografted in nu/nu mouse assessed as tumor growth inhibition dosed daily via intaperitoneal route after 10 days. Type of data set: functional, organism-based. Put shortly: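 Female nu/nu mice, 5 weeks old at purchase, given 1 million BaF3-TEL-cKIT-T670I cells in PBS/Matrigel 1:1 subcutaneously on the right flank. At tumour volume 200–400 mm3, randomised into groups of 7 and dosed IP daily for 10 days (25, 50, 100 mg/kg/d or vehicle: 0.5% methylcellulose/0.4% Tween80 in water). Tumour volume (W2×L/2) and body weight recorded daily.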

The target of data set [6] is T1, Mast/stem cell growth factor receptor Kit. Briefly: Inhibition of wild type cKIT in human GIST-T1 cells assessed as cell growth inhibition after 72 hrs by cell titer-glo assay. Type of data set: cell-based. Put shortly: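 GIST-T1 cells (cKIT wt) grown in DMEM with 10% FBS and 1% penicillin/streptomycin at 37 °C, 5% CO2. Viability read by CellTiter-Glo luminescence and normalized to DMSO controls. GI50 taken from the mean of three independent measurements.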
Background: ATP-based viability assays read luminescence as a measure of living cells.

Data set [7] can be described thus: Cytotoxicity mouse BA/F3 cells assessed as cell growth inhibition after 72 hrs by cell titer-glo assay. Type of data set: cell-based, BaF3. An outline of the steps: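 Cells seeded at 3000 per well and exposed to serial compound dilutions for 72 h. Viability read by CellTiter-Glo luminescence and normalised to DMSO controls; mean of three independent measurements. BaF3 lines kept IL-3-free in RPMI 1640/10% FBS after retroviral transduction and puromycin selection. GIST lines grown in DMEM/10% FBS.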

Data set [8] has as its target T1, Mast/stem cell growth factor receptor Kit. Put plainly: Inhibition of wild type cKIT in human GIST-T1 cells assessed as downregulation of ERK phosphorylation at T202//204 after 1 hr by Western blot analysis. Type of data set: cell-based. Put shortly: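 GIST-T1 cells in DMEM with 10% FBS were exposed to serially diluted compound for 1 h, then lysed. Lysates were analysed by western blot with phospho-specific antibodies against AKT (Ser473), ERK1/2 (Thr202/Tyr204) and S6 ribosomal protein (Ser235/236), each alongside its total protein.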
Background: Immunoblotting shows a protein as a band on a membrane.

Data set [9] can be described thus: MRT (0 to infinity) in Sprague-Dawley rat at 1 mg/kg, iv measured up to 8 hrs post dosing. Type of data set: ADME, organism-based. The conditions noted are these: in vivo. Put shortly: as §1
Data set [10] addresses Cyclin-dependent kinase-like 2 (Homo sapiens) (UniProt Q92772). Briefly: Inhibition of partial length human CDKL2 expressed in bacterial expression system assessed as activity remaining at 1 uM by kinome scan assay.
In data set [11] the target is T1, Mast/stem cell growth factor receptor Kit. Briefly: Ratio of sunitinib IC50 to compound IC50 for TEL-fused cKIT (unknown origin) expressed in mouse BA/F3 cells. Type of data set: cell-based.
Data set [12] has the same target. Put plainly: Inhibition of TEL-fused cKIT (unknown origin) expressed in mouse BA/F3 cells assessed as cell growth inhibition after 72 hrs by cell titer-glo assay. Type of data set: cell-based.
For data set [13] the target is unchanged. Briefly: Inhibition of wild type cKIT autophosphorylation at Y719 in human GIST-T1 cells at 100 nM after 1 hr by Western blot analysis. The format is cell-based. An outline of the steps:
as §2

The target is the same in data set [14]. Briefly: Ratio of imatinib IC50 to compound IC50 for TEL-fused cKIT (unknown origin) expressed in mouse BA/F3 cells. The format is cell-based.
Data set [15] is described as follows: Half life in Sprague-Dawley rat at 1 mg/kg, iv measured up to 8 hrs post dosing. Type of data set: ADME, organism-based. The conditions noted are these: in vivo. An outline of the steps:
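Male Sprague-Dawley rats, 8 weeks old, fasted overnight; iv dosing from a 1 mg/mL solution in 5% DMSO/40% PEG400/55% saline. Jugular-vein blood (~0.2 mL, heparinised) taken at 1, 5, 15, 30 min and 1, 2, 4, 6, 8 h; plasma held at -80 °C until analysis; n=3.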

The subject of data set [16] is Mast/stem cell growth factor receptor Kit (Homo sapiens), P10721 [T670I]. Put plainly: Inhibition of […] cKIT T670I mutant in human GIST-5R cells assessed as cell growth inhibition after 72 hrs by cell titer-glo assay. Type of data set: cell-based.
Data set [17] shares this test system. Put plainly: Ratio of Imatinib IC50 to compound IC50 for cKIT T670I mutant in human in GIST-5R cells. Type of data set: cell-based.
A short description of data set [18]: Solubility of the compound in PBS buffer at pH 7.4. Type of data set: physicochemical. An outline of the steps:
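Solubility measured in PBS pH 7.4 and in pure water, reported as µg/mL.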

T1 sequence (P10721 whole entry, the tested form may be a part): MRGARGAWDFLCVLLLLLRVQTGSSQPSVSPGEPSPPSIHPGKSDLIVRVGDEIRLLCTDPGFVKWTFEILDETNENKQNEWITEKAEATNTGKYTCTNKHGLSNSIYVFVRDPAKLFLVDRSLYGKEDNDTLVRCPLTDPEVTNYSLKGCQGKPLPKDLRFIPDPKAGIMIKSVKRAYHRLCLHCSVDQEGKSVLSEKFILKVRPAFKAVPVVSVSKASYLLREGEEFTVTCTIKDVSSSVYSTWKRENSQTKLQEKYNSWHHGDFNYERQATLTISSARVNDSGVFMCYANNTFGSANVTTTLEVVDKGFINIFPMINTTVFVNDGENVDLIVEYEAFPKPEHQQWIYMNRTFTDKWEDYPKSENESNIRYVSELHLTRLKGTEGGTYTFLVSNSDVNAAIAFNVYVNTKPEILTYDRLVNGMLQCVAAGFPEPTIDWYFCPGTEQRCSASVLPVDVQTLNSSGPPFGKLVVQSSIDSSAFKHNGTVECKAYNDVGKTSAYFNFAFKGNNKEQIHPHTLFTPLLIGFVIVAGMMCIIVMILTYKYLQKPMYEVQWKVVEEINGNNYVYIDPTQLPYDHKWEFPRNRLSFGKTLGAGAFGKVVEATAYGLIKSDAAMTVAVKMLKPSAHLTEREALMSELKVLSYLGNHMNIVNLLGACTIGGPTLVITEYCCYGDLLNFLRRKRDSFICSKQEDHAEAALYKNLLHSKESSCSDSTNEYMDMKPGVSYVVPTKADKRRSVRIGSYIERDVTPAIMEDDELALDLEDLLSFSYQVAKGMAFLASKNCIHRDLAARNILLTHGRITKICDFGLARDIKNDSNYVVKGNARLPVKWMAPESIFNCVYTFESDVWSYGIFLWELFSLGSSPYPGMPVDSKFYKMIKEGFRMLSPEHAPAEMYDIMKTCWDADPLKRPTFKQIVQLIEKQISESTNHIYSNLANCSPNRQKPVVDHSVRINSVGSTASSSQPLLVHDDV
Sequence of Mast/stem cell growth factor receptor Kit (Homo sapiens), P10721 [T670I] (P10721 whole entry T670I): as the sequence (P10721 whole entry, the tested form may be a part) above, with T670I counted along it
Sequence of Cyclin-dependent kinase-like 2 (Homo sapiens) (Q92772 whole entry, the tested form may be a part): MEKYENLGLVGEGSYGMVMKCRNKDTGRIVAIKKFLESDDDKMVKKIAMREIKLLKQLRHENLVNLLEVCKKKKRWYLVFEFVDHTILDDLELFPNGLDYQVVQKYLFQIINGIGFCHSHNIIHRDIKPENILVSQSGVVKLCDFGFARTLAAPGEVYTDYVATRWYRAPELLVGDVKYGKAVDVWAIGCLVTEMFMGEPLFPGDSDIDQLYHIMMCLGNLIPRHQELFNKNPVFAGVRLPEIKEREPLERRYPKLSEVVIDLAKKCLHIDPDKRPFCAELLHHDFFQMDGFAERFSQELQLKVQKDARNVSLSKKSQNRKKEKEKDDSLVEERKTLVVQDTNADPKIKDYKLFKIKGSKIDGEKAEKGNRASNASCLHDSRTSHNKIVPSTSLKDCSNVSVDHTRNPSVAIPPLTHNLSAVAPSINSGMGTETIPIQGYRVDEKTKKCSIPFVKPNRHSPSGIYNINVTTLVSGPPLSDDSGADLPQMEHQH
Sequence of Mast/stem cell growth factor receptor Kit (Homo sapiens, UniProt P10721, T670I) (P10721 26-976 T670I limits assumed): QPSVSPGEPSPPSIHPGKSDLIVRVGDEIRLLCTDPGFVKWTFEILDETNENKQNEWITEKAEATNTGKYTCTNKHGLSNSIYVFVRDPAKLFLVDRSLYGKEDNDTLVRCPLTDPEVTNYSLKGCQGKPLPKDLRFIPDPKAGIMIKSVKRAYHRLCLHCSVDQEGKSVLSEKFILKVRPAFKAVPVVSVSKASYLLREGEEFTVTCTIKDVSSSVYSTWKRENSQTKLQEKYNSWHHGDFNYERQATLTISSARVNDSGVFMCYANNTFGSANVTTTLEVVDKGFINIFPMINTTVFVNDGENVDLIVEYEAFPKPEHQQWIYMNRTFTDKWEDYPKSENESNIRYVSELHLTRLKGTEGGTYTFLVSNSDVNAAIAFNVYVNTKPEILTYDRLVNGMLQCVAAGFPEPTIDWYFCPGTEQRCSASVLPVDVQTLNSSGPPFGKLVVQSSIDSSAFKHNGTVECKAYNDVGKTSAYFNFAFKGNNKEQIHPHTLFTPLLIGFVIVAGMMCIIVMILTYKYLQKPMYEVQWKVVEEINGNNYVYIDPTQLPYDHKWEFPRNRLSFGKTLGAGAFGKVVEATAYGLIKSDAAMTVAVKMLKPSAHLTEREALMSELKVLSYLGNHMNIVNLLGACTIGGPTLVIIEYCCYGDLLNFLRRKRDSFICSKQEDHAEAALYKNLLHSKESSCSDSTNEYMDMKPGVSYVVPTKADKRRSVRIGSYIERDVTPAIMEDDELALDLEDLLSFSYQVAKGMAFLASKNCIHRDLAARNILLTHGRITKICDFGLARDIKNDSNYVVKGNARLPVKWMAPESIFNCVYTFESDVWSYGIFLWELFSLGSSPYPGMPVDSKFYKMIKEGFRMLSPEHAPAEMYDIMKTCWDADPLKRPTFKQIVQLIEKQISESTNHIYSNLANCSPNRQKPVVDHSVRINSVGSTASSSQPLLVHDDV

`CCC(=O)NCC1CCN(c2ccc(NC(=O)Nc3cccc(Oc4ccnc5cc(OC)c(OC)cc45)c3)cc2C(F)(F)F)CC1`: the result with BaF3 [1] was Active. The Tmax in data set [2] was found to be 1.02 min. Further, the EC50 in data set [3] and in data set [8] was below 100 nM each time. For the same compound, the values for the Activity in [4] and in data set [10] were below 1% and 0%, respectively. The TGI result in the data set with BaF3 [5] is “Dose-dependent effect”. Further, the results for the GI50 in [6], in data set [12] and in data set [16] were 4 nM, 57 nM and 26 nM, respectively. Also, the 50% growth inhibitory concentration (GI50) at 72 h in data set [7] is above 10000 nM. The same compound gave a mean residence time MRT inf in data set [9] of 46.8 min. Further, the Ratio IC50 in [11] was 2; in [14] it was 10; in [17], 300. For the same compound, in [13], the inhibition entry is “Active”. The same compound gave a half-life in data set [15] of 122 min. For the same compound, in [18], the solubility was 35 µM (≈ 22.8 µg/mL).

A word on the Tmax: it is the time from dosing to the highest level. One may read the EC50 as the concentration giving half of the maximal effect. The term GI50 denotes the concentration that inhibits growth by half. By MRT inf is commonly meant a mean duration of stay, worked out from the concentration-time curve. By half-life is commonly meant how long it takes for the measured level to halve. Low readings indicate fast loss, high ones slow loss. As usually defined, the solubility is the concentration that dissolves in the medium under given conditions. A high value points to a readily soluble substance.
